Measured values as given in ChEMBL document CHEMBL1800059, “Spiroindane based amides as potent and selective MC4R agonists for the treatment of obesity” (Bioorg Med Chem Lett, 2010).
Active and inactive are the calls of the source. The calls are words filed in the database; no cut-off is given here.

Tests used:
Melanocortin receptor 4 [1] = biological target: T1, Melanocortin receptor 4 (Homo sapiens, UniProt P32245); experiment: Agonist activity at human MC4R expressed in CHO cells assessed as increase of alpha-MSH-stimulated cAMP release pretreated for 10 mins before alpha-MSH challenge measured after 40 mins relative to alpha-MSH; type: functional, cell-based
Procedure, shortened: (§1)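 Each value is the mean of at least three repeat measurements. Functional read-outs give EC50 with % maximal activation.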

Rattus norvegicus [2] = experiment: Antiobesity activity in wild type 14 days diet-induced obese rat model assessed as reduction in body weight at 10 mg/kg, po BID; type: functional, organism-based; parameters: dose 10 mg/kg
[3] = Volume of distribution at steady state in Sprague-Dawley rat at 1 mg/kg, iv and 4 mg/kg, po; type: ADME, organism-based; conditions: in vivo, read-out: Vdss
Melanocortin receptor 4 [4] = biological target: T1, Melanocortin receptor 4; experiment: Agonist activity at human MC4R expressed in CHO cells assessed as increase of alpha-MSH-stimulated cAMP release pretreated for 10 mins before alpha-MSH challenge measured after 40 mins; type: functional, cell-based; procedure, shortened: as §1
Melanocortin receptor 4 [5] = biological target: T1, Melanocortin receptor 4; experiment: Displacement of [125I]-NDP-R-MSH from human MC4R expressed in CHO cells after 1.5 hrs by scintillation counting; type: cell-based; procedure, shortened: as §1
[6] = Half life in Sprague-Dawley rat at 1 mg/kg, iv and 4 mg/kg, po; type: ADME, organism-based; conditions: in vivo
[7] = Oral bioavailability in Sprague-Dawley rat at 4 mg/kg; type: ADME, organism-based; conditions: in vivo
[8] = Agonist activity at human MC1bR expressed in CHO cells assessed as increase of alpha-MSH-stimulated cAMP release pretreated for 10 mins before alpha-MSH challenge measured after 40 mins relative to alpha-MSH; type: functional; procedure, shortened: as §1
[9] = Agonist activity at human MC1bR expressed in CHO cells assessed as increase of alpha-MSH-stimulated cAMP release pretreated for 10 mins before alpha-MSH challenge measured after 40 mins; type: functional, cell-based; procedure, shortened: as §1
Rattus norvegicus [10] = experiment: Dose-normalized AUC in Sprague-Dawley rat at 1 mg/kg, iv and 4 mg/kg, po; type: ADME, organism-based; conditions: in vivo
[11] = Clearance in Sprague-Dawley rat at 1 mg/kg, iv and 4 mg/kg, po; type: ADME, organism-based; conditions: in vivo
Mus musculus [12] = experiment: Antiobesity activity in wild type diet-induced obese mouse model assessed as reduction in food intake at 10 mg/kg, po; type: functional, organism-based; parameters: dose 10 mg/kg
Procedure, shortened: (§2)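 Wild-type and MC4R/3R knockout mice received a single oral dose of 10 mg/kg, with a vehicle-dosed group for each genotype. Food intake and body weight change were measured against vehicle.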

Rattus norvegicus [13] = experiment: Antiobesity activity in wild type 14 days diet-induced obese rat model assessed as reduction in body weight at 6 mg/kg, po BID; type: functional, organism-based; parameters: dose 6 mg/kg
Procedure, shortened: (§3)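 Diet-induced obese rats were dosed orally twice daily for 14 days at 2, 6 or 20 mpk. Vehicle and orally dosed positive-control groups were included. Body weight was recorded daily and expressed as change in grams.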

Rattus norvegicus [14] = experiment: Antiobesity activity in wild type 14 days diet-induced obese rat model assessed as reduction in body weight at 20 mg/kg, po BID; type: functional, organism-based; parameters: dose 20 mg/kg; procedure, shortened: as §3
Mus musculus [15] = experiment: Antiobesity activity in MC4R/3R knockout diet-induced obese mouse model assessed as reduction in body weight at 10 mg/kg, po; type: functional, organism-based; parameters: dose 10 mg/kg; procedure, shortened: as §2
Melanocortin receptor 3 = Melanocortin receptor 3 (Mus musculus, UniProt P33033); experiment: Agonist activity at mouse MC3 receptor; type: functional
Mus musculus [16] = experiment: Antiobesity activity in wild type diet-induced obese mouse model assessed as reduction in body weight at 10 mg/kg, po; type: functional, organism-based; parameters: dose 10 mg/kg; procedure, shortened: as §2
Mus musculus [17] = experiment: Antiobesity activity in MC4R/3R knockout diet-induced obese mouse model assessed as reduction in food intake at 10 mg/kg, po; type: functional, organism-based; parameters: dose 10 mg/kg; procedure, shortened: as §2

T1 sequence (P32245 whole entry): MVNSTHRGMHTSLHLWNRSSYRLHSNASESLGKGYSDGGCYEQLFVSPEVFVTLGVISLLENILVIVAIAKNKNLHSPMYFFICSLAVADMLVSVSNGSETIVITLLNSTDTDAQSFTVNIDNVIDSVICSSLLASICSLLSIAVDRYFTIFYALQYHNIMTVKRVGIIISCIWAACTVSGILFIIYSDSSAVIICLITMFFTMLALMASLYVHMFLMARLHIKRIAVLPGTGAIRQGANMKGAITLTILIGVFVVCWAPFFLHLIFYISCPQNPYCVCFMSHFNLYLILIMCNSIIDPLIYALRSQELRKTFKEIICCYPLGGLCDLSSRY
Chain of Melanocortin receptor 3 (P33033 whole entry): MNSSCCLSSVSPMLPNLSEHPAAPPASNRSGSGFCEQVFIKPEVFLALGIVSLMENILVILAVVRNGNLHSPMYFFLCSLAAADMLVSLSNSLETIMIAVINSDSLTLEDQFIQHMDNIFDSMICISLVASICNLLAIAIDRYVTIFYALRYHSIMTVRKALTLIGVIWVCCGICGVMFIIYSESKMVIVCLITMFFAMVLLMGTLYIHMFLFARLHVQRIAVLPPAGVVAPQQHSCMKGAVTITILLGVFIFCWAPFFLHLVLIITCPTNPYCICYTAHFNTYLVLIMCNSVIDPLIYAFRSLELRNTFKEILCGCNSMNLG

Activity (Melanocortin receptor 4 [1]) [%] | Vd [3] [L/kg] | EC50 (Melanocortin receptor 4 [4]) [nM] | IC50 (Melanocortin receptor 4 [5]) [nM] | half-life [6] [h] | bioavailability [7] [%] | EC50 [9] [nM] | AUC/dose (Rattus norvegicus [10]) [µM·h/mg/kg] | clearance [11] [mL/min/kg] | EC50 (Melanocortin receptor 3) [nM] | Compound | Activity (Rattus norvegicus [2]) | Activity [8] [%] | Activity (Mus musculus [12]) | Activity (Rattus norvegicus [13]) | Activity (Rattus norvegicus [14]) | Activity (Mus musculus [15]) | Activity (Mus musculus [16]) | Activity (Mus musculus [17])
97 | – | – | – | – | – | – | – | – | – | CC[C@H](NC(C)=O)c1cc(Cl)ccc1C1CCN(C(=O)[C@@H]2CN(C(C)(C)C)C[C@H]2c2ccc(F)cc2F)CC1 | Active | – | – | – | – | – | – | –
78 | 8.88 | 4.3 | 1.8 | 7.3 | 29 | 430 | 0.35 | 21.8 | – | Cc1cc2c(cc1Cl)C1(CCN(C(=O)[C@@H]3CN(C(C)(C)C)C[C@H]3c3ccc(F)cc3F)CC1)C[C@@H]2C(C)(C)C(=O)N1CC(F)(F)C1 | – | 46 | – | – | – | – | – | –
112 | 10.4 | 2.1 | 8.5 | 15.1 | 22 | 494 | 0.83 | 9.1 | – | CC(=O)N(C)C(C)(C)[C@@H]1CC2(CCN(C(=O)[C@@H]3CN(C(C)(C)C)C[C@H]3c3ccc(F)cc3F)CC2)c2cc(Cl)c(C)cc21 | – | 35 | – | – | – | – | – | –
109 | – | 4.6 | – | – | – | 1020 | – | – | 1700 | CC(=O)NC(C)(C)[C@@H]1CC2(CCN(C(=O)[C@@H]3CN(C(C)(C)C)C[C@H]3c3ccc(F)cc3F)CC2)c2cc(Cl)c(C)cc21 | – | 25 | Active | Active | Active | inactive | Active | inactive
